The source of these data is ChEMBL document CHEMBL4257587 (J Med Chem, 2018).

Data set [1] in a line: Clearance in C57BL/6 mouse at 3.6 mg/kg, iv by LC-MS/MS analysis. It is filed as ADME, organism-based. As to conditions: in vivo. An outline of the steps:
(§1)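 Female C57BL/6 mice (18−20 g), single intravenous dose in 5% DMSO/20% Encapsin. Tail-vein whole blood (25 μL) was taken from each mouse (n = 5) at 5, 15 and 30 min and 1, 2, 4 and 8 h postdose, and compound concentration was measured in peripheral whole blood.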

Data set [2] in a line: Cmax in C57BL/6 mouse at 18.7 mg/kg, po via gavage by LC-MS/MS analysis. As to conditions: in vivo. The class given is ADME, organism-based. Further details: dose 18.7 mg/kg, route oral.
Data set [3] is described as follows: Oral bioavailability in C57BL/6 mouse at 18.7 mg/kg via gavage by LC-MS/MS analysis. As to conditions: in vivo. The class given is ADME, organism-based.
The test system of data set [4] is Mycobacterium tuberculosis. As to the kind of experiment: Antimycobacterial activity against Mycobacterium tuberculosis H37Rv ATCC 25618 after 6 days by resazurin-based assay. The class given is functional. Conditions: H37Rv ATCC 25618, 144 h.
Data set [5] is described as follows: Intrinsic clearance in mouse liver microsomes at 0.5 uM preincubated with NADPH and measured up to 30 mins by LC-MS/MS analysis. It is filed as ADME, microsome. Background: Microsomes from liver hold many membrane-bound enzymes, among them those of drug oxidation.
Data set [6] is described as follows: Half life in C57BL/6 mouse at 3.6 mg/kg, iv by LC-MS/MS analysis. It is filed as ADME, organism-based. Conditions: in vivo. In outline: as §1
Data set [7] in a line: Volume of distribution at steady state in C57BL/6 mouse at 3.6 mg/kg, iv by LC-MS/MS analysis. The class given is ADME, organism-based. Conditions: in vivo, read-out: Vdss. An outline of the steps:
as §1

A short description of data set [8]: Intrinsic clearance in human liver microsomes at 0.5 uM preincubated with NADPH and measured up to 30 mins by LC-MS/MS analysis. It is filed as ADME, microsome.
The nature of data set [9]: AUC in C57BL/6 mouse at 18.7 mg/kg, po via gavage by LC-MS/MS analysis. It is filed as ADME, organism-based. Conditions: in vivo.
For data set [10], the system named is HepG2. As to the kind of experiment: cells. It is filed as ADME, cell-based. Conditions: Homo sapiens, HepG2, 48 h.
The test system of data set [11] is HepG2. The data set can be described thus: Cytotoxicity against human HepG2 cells assessed as effect on mitochondrial membrane potential after 48 hrs by TMRM-staining based cell health assay. It is filed as ADME. As to conditions: HepG2, 48 h.
A further data set is described as follows: physchem. Conditions: buffer, pH 7.4.
The test system of data set [12] is HepG2. As to the kind of experiment: Cytotoxicity against human HepG2 cells assessed as effect on membrane permeability after 48 hrs by TOTO-3 iodide-staining based cell health assay. It is filed as ADME. Conditions: HepG2, 48 h.
Data set [13] in a line: Cmax in C57BL/6 mouse at 45 mg/kg, po via gavage by LC-MS/MS analysis. Further details: dose 45 mg/kg, route oral. The class given is ADME, organism-based. As to conditions: in vivo.
Data set [14] in a line: Clearance in C57BL/6 mouse at 4.5 mg/kg, iv by LC-MS/MS analysis. It is filed as ADME, organism-based. As to conditions: in vivo.
Data set [15] in a line: Oral bioavailability in C57BL/6 mouse at 45 mg/kg via gavage by LC-MS/MS analysis. Conditions: in vivo. The class given is ADME, organism-based.
A short description of data set [16]: Volume of distribution at steady state in C57BL/6 mouse at 4.5 mg/kg, iv by LC-MS/MS analysis. The class given is ADME, organism-based. As to conditions: in vivo, read-out: Vdss.
A short description of data set [17]: AUC in C57BL/6 mouse at 45 mg/kg, po via gavage by LC-MS/MS analysis. It is filed as ADME, organism-based. As to conditions: in vivo.
Data set [18] is described as follows: Half life in C57BL/6 mouse at 4.5 mg/kg, iv by LC-MS/MS analysis. It is filed as ADME, organism-based. As to conditions: in vivo.
Data set [19] in a line: Clearance in C57BL/6 mouse at […], iv by LC-MS/MS analysis. The class given is ADME, organism-based. Conditions: in vivo.
The nature of data set [20]: Half life in C57BL/6 mouse at […], iv by LC-MS/MS analysis. Conditions: in vivo. It is filed as ADME, organism-based.
Data set [21] can be described thus: Cmax in C57BL/6 mouse at 44 mg/kg, po via gavage by LC-MS/MS analysis. Details: dose 44 mg/kg, route oral. Conditions: in vivo. The class given is ADME, organism-based.
A further data set deals with Mus musculus. As to the kind of experiment: Toxicity in Mycobacterium tuberculosis H37Rv infected C57BL/6 mouse assessed as drug tolerability at >50 mg/kg, po administered once daily for 8 days starting following day after infection and measured at 24 hrs post last dose. It is filed as organism-based. As to conditions: in vivo.
Data set [22] relates to Mycobacterium tuberculosis. As to the kind of experiment: Antibacterial activity against Mycobacterium tuberculosis H37Rv infected in C57BL/6 mouse assessed as reduction in colony forming units administered orally once daily for 8 days starting following day after infection and measured at 24 hrs post last dose relative to untreated control. The class given is functional. An outline of the steps:
(§2)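 Female C57BL/6 mice, 8−10 weeks old, infected intratracheally with 100 000 CFU of H37Rv. Oral dosing once daily for 8 days began 1 day post-infection. Lungs were harvested 24 h after the last dose, homogenised and plated on 7H11 with 10% OADC and 0.4% charcoal for 18 days at 37 °C. Log10 CFU was fitted to a sigmoidal dose-response curve, and ED99 was defined as a 2-log CFU drop versus untreated.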

For data set [23], the system named is Mycobacterium tuberculosis. As to the kind of experiment: Antibacterial activity against Mycobacterium tuberculosis H37Rv infected in C57BL/6 mouse assessed as efficacious dose casing 2 log reduction in colony forming units administered orally once daily for 8 days starting following day after infection and measured at 24 hrs post last dose. Conditions: po. The class given is functional. In outline: as §2

A short description of data set [24]: Volume of distribution at steady state in C57BL/6 mouse at […], iv by LC-MS/MS analysis. The class given is ADME, organism-based. Conditions: in vivo, read-out: Vdss.
The nature of data set [25]: Oral bioavailability in C57BL/6 mouse at 44 mg/kg via gavage by LC-MS/MS analysis. The class given is ADME, organism-based. As to conditions: in vivo.
Data set [26] in a line: AUC in C57BL/6 mouse at 44 mg/kg, po via gavage by LC-MS/MS analysis. The class given is ADME, organism-based. As to conditions: in vivo.

Values after ≈ are worked out from the molar mass of the structure shown. Active and inactive are the calls of the source.

The clearance is the volume of plasma or blood freed of the substance per unit of time. Read a low clearance as inefficient removal. By Cmax is commonly meant the maximum level reached in the sampled fluid or tissue. The bioavailability is dose-corrected exposure relative to a reference, in per cent. High values mean much systemic uptake, low ones little systemic uptake. A word on the MIC90: it is the lowest concentration that inhibits either 90% of growth or 90% of the strains tested, depending on the study. The half-life is the time in which the quantity being followed falls by half. Read a low half-life as rapid decline. The term AUC denotes concentration integrated over time. Read a low AUC as less exposure. Regarding `c1ccc(Oc2ccc(CN3CCC4(CC3)OCCc3sccc34)cc2)cc1`, the clearance in [1] amounted to 67.7 mL/min/kg. In data set [2], this compound yielded a Cmax of 50 ng/mL. Besides, the bioavailability in [3] was 1.5%. This compound yielded an MIC90 in [4] of 0.05 µM (≈ 0.0196 µg/mL). The CLH in data set [5] came to 28.8 mL/min/g; in data set [8], 12 mL/min/g. This compound also gave a half-life in data set [6] of 3.9 h. In data set [7], the Vd turned out to be 19.4 L/kg. For the same compound, in data set [9], the AUC is 100 ng·h/mL.

By IC50 is commonly meant the concentration at which inhibition is half-maximal. As usually defined, the kinetic solubility is the concentration staying in solution when a stock, usually in DMSO, is diluted into the medium. `CC(C)(C)c1ccc(CN2CCC3(CC2)OCCCCO3)cc1` had an MIC90 in data set [4] of 5 µM (≈ 1.59 µg/mL). Also, the CLH turned out to be 27 mL/min/g in data set [5] and 4.1 mL/min/g in data set [8]. The IC50 in the data set with HepG2 [10] was 166 µM; in the data set on HepG2 [11], 170 µM; in the data set with HepG2 [12], more than 200 µM. In the data set “physchem”, the kinetic solubility at 1 h turned out to be 194 µM (≈ 61.6 µg/mL).

`Brc1ccc(Nc2ccc(CN3CCC4(CC3)OCCc3sccc34)cc2)cc1` came in with an MIC90 in data set [4] of 0.2 µM (≈ 0.0939 µg/mL). For the same compound, the CLH is 0.9 mL/min/g in [5] and 1.5 mL/min/g in data set [8]. In addition, the peak level in [13] (Cmax) was 1020 ng/mL. The same compound registered a clearance in data set [14] of 19.8 mL/min/kg. The same compound showed a bioavailability in [15] of 84.6%. For the same compound, the Vd in data set [16] is 12 L/kg. Further, the AUC in data set [17] turned out to be 17900 ng·h/mL. The compound also showed a half-life in data set [18] of 7.3 h.

Compound `CC(C)(C)c1ccc(CN2CCC3(CCCOC3)CC2)cc1` displayed an MIC90 in data set [4] of 0.63 µM (≈ 0.19 µg/mL). Moreover, the CLH was 48 mL/min/g in data set [5] and 7.3 mL/min/g in [8]. For the same compound, the IC50 with HepG2 [10], with HepG2 [11] and in the data set with HepG2 [12] was more than 200 µM each time. For the same compound, the solubility (kinetic) at 1 h in “physchem” came out at 363 µM (≈ 109 µg/mL).

Turning to `FC(F)(F)Oc1ccc(Oc2ccc(N3CCC4(CC3)OCCc3sccc34)cc2)cc1`, the clearance in data set [19] was found to be 36.3 mL/min/kg. Also, the MIC90 in data set [4] worked out at 0.06 µM (≈ 0.0277 µg/mL). For the same compound, the figures for the CLH in data set [5] and in [8] were 1.2 mL/min/g and 0.6 mL/min/g, respectively. For the same compound, the half-life in data set [20] was 3.2 h. In addition, in data set [21], the peak level (Cmax) was 1270 ng/mL. 11 µM corresponded to half-maximal inhibition in the data set on HepG2 [10] (IC50). In addition, the Activity result was “Non-Toxic” in the data set with Mus musculus and 4.2 log10CFU in data set [22]. Besides, the ED99 in [23] came out at 11.6 mg/kg. For the same compound, the Vd in data set [24] was 10.4 L/kg. In [25], the bioavailability was found to be 42.6%. Further, the AUC in data set [26] worked out at 8740 ng·h/mL.

Turning to `NNC(=O)c1ccncc1`, the result in [22] was Active.

`CC(C)(C)c1ccc(CN2CCC3(CCOCC3)CC2)cc1` yielded an MIC90 in [4] of 5 µM (≈ 1.51 µg/mL). Moreover, the CLH in [5] worked out at 2.25 mL/min/g; in [8], 0.95 mL/min/g. The IC50 in the data set on HepG2 [10], with HepG2 [11] and in the data set with HepG2 [12] was more than 200 µM each time. The kinetic solubility at 1 h in “physchem” is not below 399 µM.

For `FC(F)(F)Oc1ccc(Oc2ccc(CN3CCC4(CCCCC4)CC3)cc2)cc1`, the MIC90 in data set [4] turned out to be 0.1 µM (≈ 0.0419 µg/mL). In addition, the CLH in [5] amounted to 2.8 mL/min/g; in [8], 0.5 mL/min/g. The IC50 was found to be 25.9 µM in the data set with HepG2 [10], 21.8 µM in the data set with HepG2 [11] and 28.3 µM in the data set on HepG2 [12]. The compound also returned a solubility (kinetic) at 1 h in “physchem” of less than 1 µM.
